Screening results: PubChem BioAssay, several laboratories
Lmaj promast: reduces viability of Leishmania major promastigotes; resazurin fluorescence viability; 200,000 tested, 9% active; inhibition, % at 10 µM; AID 1063; in the data active means inhibition above about 50%;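 further: promastigotes grown with compound for 44 hours at 28 °C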
PTEN del growth: growth suppressors of cells with PTEN tumor suppressor deletion. 140,000 tested, 1.2% active. viability, % at 10 µM. AID 827. HCT116 PTEN-null viability, CellTiter-Glo, 60 h; active compounds read low;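 active means viability at or below a set limit, 4 SD under the median of all tested compounds, cut at about 3.7% in these data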;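 further: PTEN knockout HCT116 line with beta catenin targeted HCT116 as companion control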
PMI activator: increases human mannose-6-phosphate isomerase activity; P34949; purified human PMI, coupled resazurin fluorescence, 20 min; active compounds read high; 1 = vehicle control, 0 substrate-free wells; activation factor at 20 µM; 190,000 tested, 0.005% active; AID 1214;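 active means activation factor of 2 or more at 20 µM, relative to plate controls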
Target sequence (P34949 whole entry, looked up): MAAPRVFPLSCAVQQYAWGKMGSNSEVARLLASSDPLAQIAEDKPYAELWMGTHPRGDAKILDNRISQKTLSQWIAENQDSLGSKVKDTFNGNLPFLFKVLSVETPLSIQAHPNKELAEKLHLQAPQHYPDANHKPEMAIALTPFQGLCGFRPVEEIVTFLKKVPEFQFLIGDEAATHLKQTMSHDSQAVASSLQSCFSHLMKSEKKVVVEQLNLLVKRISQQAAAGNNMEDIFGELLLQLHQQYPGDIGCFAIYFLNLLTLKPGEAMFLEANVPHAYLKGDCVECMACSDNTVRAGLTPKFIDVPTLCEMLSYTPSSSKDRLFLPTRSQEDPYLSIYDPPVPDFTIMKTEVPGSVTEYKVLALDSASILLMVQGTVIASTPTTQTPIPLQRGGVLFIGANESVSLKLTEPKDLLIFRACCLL
PMI act hi M6P: PMI (human) activation, high substrate. P34949. coupled PMI enzyme assay, resazurin fluorescence, 20 min; active compounds read high; 1 = untreated enzyme, 0 = substrate-free blank. activation factor at 20 µM. 190,000 tested, 0.34% active. AID 1216;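 active means activation factor of 2 or more at 20 µM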
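Test system: human PMI in coupled enzyme assay; Input: PMI at 15 ng/mL final; Medium: HEPES buffer, pH 7.4; Schedule: 20 min incubation at room temperature; Technique: resorufin fluorescence at Ex 544/Em 590 nm; Compound: 20 µM single dose; Probe or stimulus: Near-saturating mannose-6-phosphate, 1.0 mM.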
HCT116 bCat-KO: beta-catenin-lacking colon tumor cell growth suppression | viability, % at 10 µM | HCT116 beta-catenin knockout viability, CellTiter-Glo, 60 h; active compounds read low | 140,000 tested, 1.5% active;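 active means viability at or under a set limit, the compound median less 4 SD, cut at about 6% in these data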
Lmaj promast 1uM: inhibitors of Leishmania major promastigote growth, repeat at 1 uM. shares compounds with Lmaj promast. L. major promastigote growth, resazurin fluorescence, 48 h. inhibition, % at 1 µM. 1,100 tested, 13% active;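 active means inhibition above about 50% in both repeat tests, limit read from the data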
Of the large screens only hits and unclear results are named; the others gave an inactive call (follow-up assays come after a bar, where shown). Only some compounds are listed: those with a hit (about 9.6% of all), similar ones and a draw of the others.

Cc1ccc(-c2nc(CSCC(=O)NCCN3CCN(Cc4ccccc4)CC3)c(C)o2)cc1	Lmaj promast 52 | Lmaj promast 1uM inactive
CCOC(=O)c1cc(-c2ccco2)nn1-c1ccc(C)cc1	none (no result: PTEN del growth, HCT116 bCat-KO)
Cc1c(Cl)sn(-c2ccc(Cl)cc2)c1=O	Lmaj promast 101 (no result: PTEN del growth, HCT116 bCat-KO) | Lmaj promast 1uM 100
CCOC(=O)c1oc2cccc(OCC(O)CNC(C)C)c2c1C (stereo not given)	Lmaj promast 101 | Lmaj promast 1uM inactive
COCCNC(=S)NC12CC3CC(CC(C3)C1)C2	Lmaj promast 53 | Lmaj promast 1uM inactive
CCOC(=O)N/N=C/c1c(C)c(C(=O)c2ccc(F)cc2)n2ccccc12	none (no result: PTEN del growth, HCT116 bCat-KO)
COC(=O)C1=C(C)N(CC2CCCO2)C(=O)/C1=C\c1ccc(O)cc1 (stereo not given)	none
COc1cc(C(=O)N2CCN(C/C=C/c3ccccc3)CC2)cc(OC)c1OC	none
O=C1CC(c2cc(Br)ccc2F)c2cc3c(cc2N1)CCC3 (stereo not given)	none
COc1ccc(Cn2c(-c3ccc(OC)cc3)nc3ccccc32)cc1	Lmaj promast 62 | Lmaj promast 1uM 63
CCCC(c1nnnn1C1CCCCC1)N1CCN(C2CCCC2)CC1 (stereo not given)	none
COc1ccc2c(c1)O/C(=C\c1sccc1C)C2=O	none
O=C(/C=C/c1cccc([N+](=O)[O-])c1)NCCN1C(=O)S/C(=C\c2cccnc2)C1=O	Lmaj promast 60 (no result: PTEN del growth, HCT116 bCat-KO) | Lmaj promast 1uM inactive
CCOC(=O)C(=Cc1cc(=O)c(OC)co1)C(=O)OCC	Lmaj promast 100, PTEN del growth 1.4, HCT116 bCat-KO 1.9 | Lmaj promast 1uM 101
COC(=O)[C@@H]1CC[C@H](C)[C@@H](c2ccc(C)cc2)N1C(=O)c1ccc(/C=N/OCC[C@@H]2C=C[C@H](OC(C)=O)[C@@H](COC(C)=O)O2)cc1	Lmaj promast 96 | Lmaj promast 1uM inactive
O=c1c2ccccc2nc2n1C(CSc1ccccc1)CS2 (stereo not given)	none (no result: PTEN del growth, HCT116 bCat-KO)
CCc1ccc(NC(=S)N2CCN(c3cccc(OC)c3)CC2)cc1	none (no result: PTEN del growth, HCT116 bCat-KO)
O=C(O)C1CCN(C(=O)COc2ccc(Br)cc2)CC1	none (no result: PTEN del growth, HCT116 bCat-KO)
O=C(NN=C1CCN(Cc2ccccc2)CC1)C(O)c1ccccc1 (stereo not given)	none
Cc1ccc(-n2nc3ccc(N)cc3n2)cc1	Lmaj promast 84 | Lmaj promast 1uM inactive
CN1CCN(C(=O)/C(=C\c2cccc([N+](=O)[O-])c2)NC(=O)c2cccs2)CC1	none (no result: PTEN del growth, HCT116 bCat-KO)
O=C1NCN(c2ccccc2)C12CCN(c1nnnn1-c1ccccc1)CC2	Lmaj promast 81 | Lmaj promast 1uM inactive
CCCOc1ccc(C(=O)N2CCCC2C(=O)O)cc1 (stereo not given)	none
O=C(c1ccc2c(c1)C(=O)N(CCCO)C2=O)c1ccc2c(c1)C(=O)N(CCCO)C2=O	none
CC(C)[C@H](NC(=O)c1ccc(F)cc1)C(=O)NC1=NCCS1	none (no result: PTEN del growth, HCT116 bCat-KO)
O=C(Cn1c(=O)n2ncnc2c2c3c(sc21)CCCC3)c1ccccc1	Lmaj promast 74 | Lmaj promast 1uM inactive
CCOC(=O)c1sc(NC(=O)CN2CCCC2)c(C(=O)OCC)c1C	Lmaj promast 93 | Lmaj promast 1uM inactive
OCCSc1nnc(Nc2ccccc2)s1	none
O=C(NCc1ccco1)C(c1ccccc1)N(C(=O)Cc1cccs1)c1ccccc1F (stereo not given)	none
O=C(N/C=N/OCc1cccc(C(F)(F)F)c1)N1OC[C@@H]2COc3ccc4ccccc4c3[C@@H]21	Lmaj promast 92 | Lmaj promast 1uM inactive
C=CCc1ccc(OCCCCCN2CCOCC2)c(OC)c1	Lmaj promast 100 | Lmaj promast 1uM 58
CC(CCc1ccccc1)NCc1ccncc1 (stereo not given)	Lmaj promast 89 | Lmaj promast 1uM inactive
Cc1ccc(SCC(=O)Nc2ccc(N3CCN(C)CC3)c(F)c2)cc1	Lmaj promast 100 | Lmaj promast 1uM inactive
Oc1ccc(-c2nc3c4c(ncn3n2)-c2ccccc2CC42CCCC2)cc1	Lmaj promast 87, PTEN del growth 2.6, HCT116 bCat-KO 3.0 | Lmaj promast 1uM inactive
CC(=O)Nc1c(O)nc(SCC(=O)Nc2nnc(SCc3ccccc3)s2)[nH]c1=O	none (no result: PTEN del growth, HCT116 bCat-KO)
O=c1oc(-c2cccs2)nc2sc3c(c12)CCCC3	none
Cc1ccc(Oc2ccc(-c3nc(N)nc(N)n3)cc2)cc1C	Lmaj promast 99 | Lmaj promast 1uM inactive
Cc1cccc2cc(-c3ccccc3)c(-c3ccccc3)c[n+]12	Lmaj promast 100 | Lmaj promast 1uM inactive
CCC(C)[C@H](NC(=O)NCCCn1ccnc1)C(=O)OC (stereo not given in full)	Lmaj promast 52 | Lmaj promast 1uM inactive
O=c1[nH]sc2ccccc12	Lmaj promast 67 (no result: PTEN del growth, HCT116 bCat-KO) | Lmaj promast 1uM inactive
Cc1cc(C)nc(NC(=O)CSc2nc3ccccc3s2)n1	none
O=C(c1ccc(C#CC2(O)CCCCC2)cc1)N1CCN(C(c2ccccc2)c2ccccc2)CC1	none
COc1ccc(C(=O)NCc2nnc(SCC(=O)Nc3nc4ccc(C)cc4s3)o2)cc1OC	none
O=Cc1cn(-c2ccccc2)nc1-c1ccc2c(c1)OCCO2	Lmaj promast 96 | Lmaj promast 1uM inactive
CN(C)C(=O)NC(O)C(Cl)Cl (stereo not given)	none
N#C/C(=C\Nc1ccccc1O)c1nc2ccccc2o1	Lmaj promast 79 | Lmaj promast 1uM inactive
CC1(C)OC(=O)N(c2ccccc2)C12C=Cc1c(ccc3ccccc13)O2 (stereo not given)	Lmaj promast 83 | Lmaj promast 1uM inactive
COc1ccc(/C(N)=N/OC(=O)Cc2ccc(C)cc2)cc1OC	none
COc1cc2c(cc1NCc1ccccn1)oc1ccccc12	Lmaj promast 73 | Lmaj promast 1uM inactive
c1ccc(CN2CCN(C3=Nc4cccc5cccc3c45)CC2)cc1	Lmaj promast 98 | Lmaj promast 1uM inactive
O=C(O)COn1c(-c2ccccc2)nc2ccc([N+](=O)[O-])cc21	none (no result: PTEN del growth, HCT116 bCat-KO)
COc1ccc(/C=N/NC(=O)c2cccc([N+](=O)[O-])c2)cc1OS(=O)(=O)c1ccc(C)cc1	Lmaj promast 87 (no result: PTEN del growth) | Lmaj promast 1uM inactive
O=C(c1cn(-c2ccccc2)nc1-c1ccc(Cl)s1)N1CCOCC1	Lmaj promast 64 | Lmaj promast 1uM inactive
O=C(C[n+]1ccccc1)c1ccc(-c2ccccc2)cc1	Lmaj promast 96 (no result: PTEN del growth, HCT116 bCat-KO) | Lmaj promast 1uM inactive
CC(OC(=O)CCc1nc2ccccc2c(=O)[nH]1)C(=O)c1ccc(C(C)(C)C)cc1 (stereo not given)	Lmaj promast 54 | Lmaj promast 1uM inactive
CCN1C(=O)/C(=C2/Sc3ccc(OC)cc3N2C)SC1=Nc1ccc(C(C)=O)cc1	none (no result: PTEN del growth, PMI activator, PMI act hi M6P, HCT116 bCat-KO)
O=C(NNc1ccccc1)C(=O)NNS(=O)(=O)c1ccc([N+](=O)[O-])cc1	Lmaj promast 89 (no result: PTEN del growth, HCT116 bCat-KO) | Lmaj promast 1uM inactive
COc1ccc(C(=O)O/N=C(\N)Cc2ccc(Cl)cc2)cc1OC	Lmaj promast 66, PTEN del growth 2.4, HCT116 bCat-KO 0.9 | Lmaj promast 1uM inactive
O=C(Nc1cccc(S(=O)(=O)N2CCCCC2)c1)c1ccc(S(=O)(=O)C(F)F)cc1	none (no result: PTEN del growth, HCT116 bCat-KO)
